Source: ChEMBL document CHEMBL1126557, “Novel antiasthmatic agents with dual activities of thromboxane A2 synthetase inhibition and bronchodilation. 2. 4-(3-Pyridyl)-1(2H)-phthalazinones” (J Med Chem, 1993)
pIC50: −log10 of the molar value.

How the values were obtained:
[1] = species on record: Cavia porcellus; assay: In vitro bronchodilatory activity in guinea pig isolated tracheal strips; type: functional; conditions: Trachea
[2] = test system: Thromboxane-A synthase (Oryctolagus cuniculus); assay: Tested in vitro against rabbit thromboxane A2 synthetase (TXA2) at 1 uM
[3] = biological target: T1, Thromboxane-A synthase (Rattus norvegicus) (UniProt P49430); assay: Tested ex vivo against TXA2 production in rat serum at 1 hr after peroral dose of 30 mg/kg and anesthetized with ether; type: functional, organism-based; design: dose 30 mg/kg
T1 sequence (whole entry): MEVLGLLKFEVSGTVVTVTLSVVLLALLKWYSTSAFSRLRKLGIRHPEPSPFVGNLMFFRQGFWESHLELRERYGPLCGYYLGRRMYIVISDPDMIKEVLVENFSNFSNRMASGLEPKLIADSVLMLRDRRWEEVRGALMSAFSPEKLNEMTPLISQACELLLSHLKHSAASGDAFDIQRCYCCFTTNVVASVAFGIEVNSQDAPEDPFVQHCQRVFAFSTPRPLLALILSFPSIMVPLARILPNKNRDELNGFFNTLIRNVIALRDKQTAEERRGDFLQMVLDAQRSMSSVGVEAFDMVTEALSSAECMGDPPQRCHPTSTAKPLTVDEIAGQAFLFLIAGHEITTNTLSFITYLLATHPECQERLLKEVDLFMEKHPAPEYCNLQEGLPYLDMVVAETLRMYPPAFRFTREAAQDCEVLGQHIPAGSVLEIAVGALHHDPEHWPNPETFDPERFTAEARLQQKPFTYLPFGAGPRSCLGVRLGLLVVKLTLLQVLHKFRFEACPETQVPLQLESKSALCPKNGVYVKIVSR
How it was run: (§1)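 Male SD rats (240–260 g), fasted 20 h, dosed orally with compound in 0.5% carboxymethylcellulose or vehicle alone. At 1 h, ether anesthesia and 2 mL cardiac blood taken and clotted at 37 °C for 90 min.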

[4] = test system: Cavia porcellus; assay: In vivo inhibitory effect on airway constriction induced by histamine 2-5 micro g/kg iv at 1 min after 10 mg/kg iv dose of compound; type: functional
How it was run: (§2)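 Male Dunkin-Hartley guinea pigs anesthetized with pentobarbital 35 mg/kg ip, jugular vein and trachea cannulated, ventilated at 10 mL/kg, 60 strokes/min. Insufflation pressure recorded. Histamine 2–5 μg/kg iv repeated every 10 min until a reproducible control response. Compound 10 mg/kg iv 1 min before the next challenge.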

[5] = test system: Cavia porcellus; assay: In vivo inhibitory effect on airway constriction induced by histamine 2-5 ug/kg iv at 1 min after 10 mg/kg iv dose of compound; type: functional; how it was run: as §2
[6] = biological target: T1, Thromboxane-A synthase (Rattus norvegicus); assay: Tested ex vivo against TXA2 production in male SD rats at 1 hr after peroral dose of 30 mg/kg and anesthetized with ether; type: functional, organism-based; design: dose 30 mg/kg; how it was run: as §1
[7] = test system: Rattus norvegicus; assay: Tested ex vivo against serum TXB2 production at 1 hr after oral dose of 3 mg/kg of drug to rat; type: functional; how it was run: as §1
[8] = test system: Rattus norvegicus; assay: Tested ex vivo against serum TXB2 production at 1 hr after oral dose of 30 mg/kg of drug to rat; type: functional; how it was run: as §1

| Structure (SMILES) | pIC50 [1] | inhibition [2] | inhibition [3] | further results |
| --- | --- | --- | --- | --- |
| COCCn1nc(-c2cccnc2)c2ccccc2c1=O | 5.03 | 55% |  |  |
| CCn1nc(-c2cncs2)c2ccccc2c1=O | 6.25 | 77% | 69% |  |
| O=c1c2ccccc2c(-c2cccnc2)nn1CCn1ccnc1 |  | 37% |  | inhibition in vivo at 10 mg/kg [4]: 97% |
| CC(C)NC(=O)CCCn1nc(-c2cccnc2)c2ccccc2c1=O | 4.19 | 89% |  |  |
| CCOC(=O)Cn1nc(-c2cccnc2)c2ccccc2c1=O | 4.36 | 28% | 0% |  |
| NCCn1nc(-c2cccnc2)c2ccccc2c1=O | < 4.00 | 29% |  |  |
| O=c1c2ccccc2c(-c2cccnc2)nn1S(=O)(=O)c1ccccc1 | 4.83 | 96% |  |  |
| O=c1c2ccccc2c(-c2cccnc2)nn1CC1CCCCC1 | 6.68 | 98% |  |  |
| O=c1c2ccccc2c(-c2cccnc2)nn1CCSC1=NCCS1 | 4.98 |  |  |  |
| Cn1nc(-c2cccnc2)c2ccccc2c1=O | 4.94 | 63% | 94% | inhibition in vivo at 10 mg/kg [5]: 97% |
| O=c1c2ccccc2c(-c2cccnc2)nn1CCCCSc1ncccn1 | 5.21 | 96% |  |  |
| O=C(O)CCCn1nc(-c2cccnc2)c2ccccc2c1=O | < 4.00 | 73% |  |  |
| C=CCn1nc(-c2cccnc2)c2ccccc2c1=O | 5.67 | 70% | 82% | inhibition in vivo at 10 mg/kg [4]: 100% |
| CC(C)n1nc(-c2cncs2)c2ccccc2c1=O | 5.47 |  |  | inhibition [6]: 71% |
| CC(=O)Cn1nc(-c2cccnc2)c2ccccc2c1=O | 4.39 | 13% |  |  |
| CCCn1nc(-c2cccnc2)c2ccccc2c1=O | 5.50 | 86% | 93% |  |
| COC(=O)c1ccc(Cn2nc(-c3cccnc3)c3ccccc3c2=O)cc1 | 5.23 | 95% |  |  |
| CCCCCCCCn1nc(-c2cccnc2)c2ccccc2c1=O | 4.66 | 99% |  |  |
| Oc1nnc(-c2cccnc2)c2ccccc12 | 4.99 | 26% | 78% |  |
| CC(C)Cn1nc(-c2cncs2)c2ccccc2c1=O | 5.62 |  |  |  |
| O=C(c1cccs1)n1nc(-c2cccnc2)c2ccccc2c1=O | 4.91 | 37% |  |  |
| CC(=O)OCCn1nc(-c2cccnc2)c2ccccc2c1=O | 5.01 | 32% |  |  |
| O=c1c2ccccc2c(-c2cccnc2)nn1CCSc1ncccn1 | 4.96 | 86% |  |  |
| CCCCn1nc(-c2cccnc2)c2ccccc2c1=O | 5.64 | 91% | 100% |  |

| Structure (SMILES) | pIC50 [1] | inhibition [2] | inhibition [3] | further results |
| --- | --- | --- | --- | --- |
| CCn1nc(-n2cncn2)c2ccccc2c1=O | 4.80 | 0% |  |  |
| O=c1c2ccccc2c(-c2cccnc2)nn1Cc1cccc(Cl)c1 | 5.38 | 95% |  |  |
| Oc1nnc(-c2cncs2)c2ccccc12 | 5.92 | 38% | 70% |  |
| Oc1nnc(-n2cncn2)c2ccccc12 | 4.78 |  |  |  |
| CCn1nc(-c2cncnc2)c2ccccc2c1=O | 5.02 | 26% |  |  |
| Oc1nnc(-c2nccs2)c2ccccc12 | 5.34 |  |  | inhibition [6]: 23% |
| CC(C)=CCn1nc(-c2cccnc2)c2ccccc2c1=O | 5.86 | 94% |  |  |
| CCn1nc(-c2nccs2)c2ccccc2c1=O | 5.50 | 4% | 5% |  |
| O=C1c2ccccc2C(=O)N1CCn1nc(-c2cccnc2)c2ccccc2c1=O | 4.66 | 87% |  |  |
| O=c1c2ccccc2c(-c2cccnc2)nn1CCO | 5.34 | 69% |  |  |
| O=c1c2ccccc2c(-c2cccnc2)nn1CCSc1ccccc1 | 5.04 |  |  | inhibition [6]: 52% |
| CC(C)n1nc(-c2cccnc2)c2ccccc2c1=O | 5.51 | 87% | 82% |  |
| O=C(O)/C=C/c1ccc(Cn2ccnc2)cc1 [OZAGREL] | < 3.00 |  | 92% | inhibition in vivo at 10 mg/kg [4]: 0%; inhibition in vivo at 3 mg/kg [7]: 86%; inhibition in vivo at 30 mg/kg [8]: 92% |
| Oc1nnc(-n2ccnc2)c2ccccc12 | 5.08 |  | 87% |  |
| O=c1c2ccccc2c(-c2cccnc2)nn1CCNS(=O)(=O)c1ccccc1 | 4.58 | 93% |  |  |
| CCOC(=O)CCCn1nc(-c2cccnc2)c2ccccc2c1=O | 5.00 | 95% |  |  |
| CCn1nc(-n2ccnc2)c2ccccc2c1=O | 5.27 | 53% | 72% |  |
| O=C(O)c1ccc(Cn2nc(-c3cccnc3)c3ccccc3c2=O)cc1 | 4.77 | 64% |  |  |
| CCn1nc(-c2cnccn2)c2ccccc2c1=O | 4.96 | 37% |  |  |
| O=c1c2ccccc2c(-c2cccnc2)nn1CCn1cnnn1 | 4.62 | 43% | 77% |  |
| O=c1c2ccccc2c(-c2cccnc2)nn1C1CCCC1 | 5.56 | 97% | 80% |  |
| O=C(O)Cn1nc(-c2cccnc2)c2ccccc2c1=O | < 4.00 | 13% |  |  |
| O=c1c2ccccc2c(-c2cccnc2)nn1Cc1ccccc1 | 5.61 | 97% | 86% |  |
